According to ChEMBL document CHEMBL1150072, “Two new bioactive monotetrahydrofuran Annonaceous acetogenins from the bark of Xylopia aromatica” (J Nat Prod, 1994):
Converted amounts (≈) assume the structure as drawn.

What was measured:
A549 = assay: Cytotoxicity against human A549 cells after 7 days by MTT assay; type: functional; conditions: A549, 168 h, read-out: ED50 (the source's name)
How it was run: (§1)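 Seven-day MTT assay of each compound against the human solid tumour lines A-549 (lung carcinoma), MCF-7 (breast carcinoma) and HT-29 (colon adenocarcinoma), run at a cell culture core laboratory. Adriamycin served as the positive control. Values from separate runs of the cell culture assay were reported apart.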

HT-29 = assay: Cytotoxicity against human HT-29 cells after 7 days by MTT assay; type: functional; conditions: HT-29, 168 h, read-out: ED50 (the source's name); how it was run: as §1
[1] = Toxicity in brine shrimp; type: organism-based; conditions: artemia, in vivo
MCF7 = assay: Cytotoxicity against human MCF7 cells after 7 days by MTT assay; type: functional; conditions: MCF7, 168 h, read-out: ED50 (the source's name); how it was run: as §1

## COc1cccc2c1C(=O)c1c(O)c3c(c(O)c1C2=O)C[C@@](O)(C(=O)CO)C[C@@H]3O[C@H]1C[C@H](N)[C@H](O)[C@H](C)O1 [DOXORUBICIN]
A549
  EC50: 1.1 ng/mL (≈ 0.00202 µM)
HT-29
  EC50: 2.7 ng/mL (≈ 0.00497 µM)

## CCCCCCCCCC/C=C\CC[C@@H](O)[C@H]1CC[C@H]([C@H](O)CCCCC(O)CCCCC[C@@H](O)CC2=C[C@H](C)OC2=O)O1 (stereo not given in full) [XYLOMATENIN]
[1]
  LC50: 770 ng/mL (≈ 1.24 µM)
A549
  EC50: < 1 ng/mL
HT-29
  EC50: < 1 ng/mL
MCF7
  EC50: 631 ng/mL (≈ 1.01 µM)

## CCCCCCCCCC/C=C\CC[C@@H](O)[C@H]1CC[C@H]([C@H](O)CCCCCCC(O)CCC[C@@H](O)CC2=C[C@H](C)OC2=O)O1 (stereo not given in full) [XYLOPIEN]
[1]
  LC50: 871 ng/mL (≈ 1.4 µM)
A549
  EC50: 3.64 ng/mL (≈ 0.00584 µM)
HT-29
  EC50: 7.26 ng/mL (≈ 0.0117 µM)
MCF7
  EC50: 7.11 ng/mL (≈ 0.0114 µM)
